ChEMBL document CHEMBL2150886, “Synthesis of [3β-acetoxy-urs-12-en-28-oyl]-1-monoglyceride and investigation on its anti tumor effects against BGC-823” (Bioorg Med Chem, 2011)

Legend:
[1] = Cytotoxicity against human GES-1 cells incubated for 48 hrs by MTT assay; format: cell-based; conditions: GES1, 48 h
In short: (§1)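 Cells were grown in RPMI-1640 with 10% heat-inactivated FCS at 37 °C under 5% CO₂, seeded at 5 × 10³ per well and left 24 h. Compounds in DMSO were diluted in medium to 0.5% final DMSO; controls received 0.5% DMSO. Exposure was 24–72 h, followed by MTT for 4 h, formazan dissolved in DMSO, and A570. Six wells per sample; IC₅₀ taken at 50% inhibition; ≥3 repeats.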

[2] = system: HT-29; experiment: Cytotoxicity against human HT-29 cells incubated for 48 hrs by MTT assay; format: functional, cell-based; conditions: HT-29, 48 h; in short: as §1
[3] = system: BGC-823; experiment: Cytotoxicity against human BGC823 cells by MTT assay; format: functional, cell-based; in short: as §1
[4] = system: HepG2; experiment: Cytotoxicity against human HepG2 cells incubated for 48 hrs by MTT assay; format: functional, cell-based; conditions: HepG2, 48 h; in short: as §1
[5] = system: Mus musculus; experiment: Toxicity in human BGC823 cells xenografted nude mouse assessed as body weight changes at 8 mg/kg, iv treated 5 times on day 1, 4, 7, 10 and day 13 post tumor implant (reference value: 20.21 +/- 1.83 grams); format: organism-based, BGC-823; set-up: dose 8 mg/kg, route intravenous; conditions: in vivo
[6] = system: Mus musculus; experiment: Toxicity in human BGC823 cells xenografted nude mouse assessed as body weight changes at 8 mg/kg, iv treated 4 times on day 1, 4, 7 and 10 post tumor implant (reference value: 20.54 +/- 1.45 grams); format: organism-based, BGC-823; set-up: dose 8 mg/kg, route intravenous; conditions: in vivo
[7] = system: Mus musculus; experiment: Toxicity in human BGC823 cells xenografted nude mouse assessed as body weight changes at 8 mg/kg, iv treated […] on day 1, 4, 7, 10, 13 and day 16 post tumor implant (reference value: 20.12 +/- 1.52 grams); format: organism-based, BGC-823; set-up: dose 8 mg/kg, route intravenous; conditions: in vivo
[8] = system: Mus musculus; experiment: Toxicity in human BGC823 cells xenografted nude mouse assessed as body weight changes at 8 mg/kg, iv treated 3 times on day 1, day 4 and day 7 post tumor implant (reference value: 20.79 +/- 1.29 grams); format: organism-based, BGC-823; set-up: dose 8 mg/kg, route intravenous; conditions: in vivo
[9] = system: BGC-823; experiment: Antitumor activity against human BGC823 cells xenografted in nude mouse assessed as reduction in tumor volume at 8 mg/kg, iv dosed 5 times; format: functional; set-up: scale not given: the % may be the effect or the level left
In short: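 Male nude mice (5 weeks, 18–22 g) inoculated subcutaneously with 1 × 10⁷ BGC-823 cells. At about 200 mm³ tumours, animals were randomised into four groups of eight. Each received 0.2 mL iv by tail vein; controls got 0.9% saline. Tumour volume was measured daily as 0.5 × length × width²; tumours were weighed at the end. Values are mean ± SD, n = 8.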

[10] = system: Mus musculus; experiment: Toxicity in human BGC823 cells xenografted nude mouse assessed as body weight changes at 8 mg/kg, iv treated on day 1 post tumor implant (reference value: 19.69 +/- 1.21 grams); format: organism-based, BGC-823; set-up: dose 8 mg/kg, route intravenous; conditions: in vivo
[11] = system: Mus musculus; experiment: Toxicity in human BGC823 cells xenografted nude mouse assessed as body weight changes at 8 mg/kg, iv treated 2 times on day 1 and day 4 post tumor implant (reference value: 20.58 +/- 1.35 grams); format: organism-based, BGC-823; set-up: dose 8 mg/kg, route intravenous; conditions: in vivo

SMILES	IC50 [1]	IC50 [2]	IC50 [3]	IC50 [4]	Activity [5]	Activity [6]	Activity [7]	Activity [8]	Activity [9]	Activity [10]	Activity [11]
C[C@H]1[C@H](C)CC[C@]2(C(=O)O)CC[C@]3(C)C(=CC[C@@H]4[C@@]5(C)CC[C@H](O)C(C)(C)[C@@H]5CC[C@]43C)[C@H]12 [URSOLIC ACID]	93.8 µM	26.3 µM	23 µM	–	–	–	–	–	–	–	–
CC(=O)O[C@H]1CC[C@]2(C)[C@H]3CC=C4[C@@H]5[C@@H](C)[C@H](C)CC[C@]5(C(=O)OCCO)CC[C@@]4(C)[C@]3(C)CC[C@H]2C1(C)C	137 µM	23.6 µM	17.2 µM	29.8 µM	–	–	–	–	–	–	–
CC(=O)O[C@H]1CC[C@]2(C)[C@H]3CC=C4[C@@H]5[C@@H](C)[C@H](C)CC[C@]5(C(=O)O)CC[C@@]4(C)[C@]3(C)CC[C@H]2C1(C)C [O-ACETYLURSOLIC ACID]	92.9 µM	23.9 µM	19.4 µM	37.7 µM	–	–	–	–	–	–	–
C[C@H]1[C@H](C)CC[C@]2(C(=O)OCC(O)CO)CC[C@]3(C)C(=CC[C@@H]4[C@@]5(C)CC[C@H](O)C(C)(C)[C@@H]5CC[C@]43C)[C@H]12 (some centres undefined)	154 µM	–	20.5 µM	44.2 µM	–	–	–	–	–	–	–
CC(=O)O[C@H]1C(=O)[C@@]2(C)[C@H]([C@H](OC(=O)c3ccccc3)[C@]3(O)C[C@H](OC(=O)[C@H](O)[C@@H](NC(=O)c4ccccc4)c4ccccc4)C(C)=C1C3(C)C)[C@]1(OC(C)=O)CO[C@@H]1C[C@@H]2O [PACLITAXEL]	106 µM	< 10 µM	33.1 µM	–	20.17 g	20.13 g	20.25 g	19.7 g	15.2%	18.76 g	19.72 g
